Screening results deposited in PubChem by several laboratories.
FLuc inh counter = inhibits firefly luciferase, flagging false hits in luciferase inhibition screens; P08659; inhibition, % at 10 µM; 1.5% of 200,000 active; ATPLite firefly luciferase biochemical luminescence, 10 min;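 active = inhibition above about 50% when tested at 10 µM, limit read from the data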
Target sequence (P08659 whole entry, looked up): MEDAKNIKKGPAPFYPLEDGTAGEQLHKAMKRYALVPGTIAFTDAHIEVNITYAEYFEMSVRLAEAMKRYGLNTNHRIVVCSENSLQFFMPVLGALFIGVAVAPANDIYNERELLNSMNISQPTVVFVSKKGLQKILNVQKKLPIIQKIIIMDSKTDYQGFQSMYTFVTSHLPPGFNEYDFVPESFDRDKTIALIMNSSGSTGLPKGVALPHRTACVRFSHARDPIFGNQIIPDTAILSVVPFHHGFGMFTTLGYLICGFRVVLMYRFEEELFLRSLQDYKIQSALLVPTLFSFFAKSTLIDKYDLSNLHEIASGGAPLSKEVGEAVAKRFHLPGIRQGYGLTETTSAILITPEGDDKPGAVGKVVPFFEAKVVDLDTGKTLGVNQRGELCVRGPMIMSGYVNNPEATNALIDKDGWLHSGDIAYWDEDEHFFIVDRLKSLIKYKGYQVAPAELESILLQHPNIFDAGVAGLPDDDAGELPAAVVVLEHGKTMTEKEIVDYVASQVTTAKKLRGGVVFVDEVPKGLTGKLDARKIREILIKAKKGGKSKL
STAT1 act = increases IFN-gamma driven STAT1 reporter signal. NIH 3T3 STAT1-luciferase reporter, luminescence; 100% = IFN-gamma alone, no compound. activation (% of control), % at 5.5 µM. 2.6% of 200,000 active;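 active = activation above the screen-wide mean activation plus 3 SD, cut at about 130% in these data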
FLuc act counter = firefly luciferase counter-screen for stimulation assays. P08659. ATPlite luciferase biochemical, luminescence, 10 min; 0 = ATP-free wells, 1 = DMSO control. activation factor at 10 µM. 200,000 tested, under 10 active. AID 1027;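 active = luciferase activation factor, scaled between plate controls, of at least 2 with compound at 10 µM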
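Assay system: Luciferase/luciferin reagent mix; Medium: PBS as buffer for the ATP substrate; Dosing: test compounds dosed from 2 mM stocks in 100% DMSO; Times: 10 min, room temperature; Signal: luminescence from luciferase reaction; Read-out: luciferase activation; Controls: No-ATP low control, compound-free enzyme-plus-ATP high control.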
Pf gametocyte = inhibitors of late stage P. falciparum gametocyte viability | inhibition, % at 10.9 µM | P. falciparum stage V gametocytes, ATP luminescence, 24 h | 0.065% of 150,000 active;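 active = inhibition above the mean plus 3 SD of compounds within the control limits, set per campaign, cut at about 38% in these data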
NF-kB expr up = compounds increasing NF-kB expression in human neuronal cells | fold change at 12.5 µM | NF-kB reporter expression; active compounds read high | 1.6% of 190,000 active | AID 1239; in the data active = fold change above about 3.3
APP 5'UTR act = activates APP 5'UTR luciferase reporter | SH-SY5Y APP 5'UTR luciferase reporter, luminescence; zero percent = DMSO vehicle wells | activation, % at 2 µM | 1% of 190,000 active;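 active = activation above a set limit, based on mean plus 3 SD of controls, cut at about 140% in these data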
STAT1 act conf = confirmation of STAT1 signaling activators; NIH 3T3 STAT1-luciferase reporter, IFN-gamma potentiation, luminescence; 100% = IFN-gamma EC80 alone, no compound; activation (% of control), % at 5.7 µM; shares compounds with STAT1 act; 97% of 1,200 active;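 active = activation above a set limit carried over from the earlier primary STAT1 screen, cut at about 140% in these data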
NFkB act STAT1ct = activates NF-kappaB, counter-screen to STAT1 activators | 43% of 1,200 active | HEK293T NF-kB luciferase reporter, TNF-alpha stimulated, luminescence; 100% = TNF-alpha with vehicle only | activation (% of control), % at 5.7 µM | shares compounds with STAT1 act;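 active = activation above the mean of solvent-only control wells plus 3 SD, set per campaign, cut at about 130% in these data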;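 note: TNF-alpha given at a submaximal dose yielding about 80% of full reporter signal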
STAT3 act 2 = counter-screen for STAT1 activators: human STAT3 activation; shares compounds with STAT1 act; U3A cells STAT3-luciferase reporter, IL-6, luminescence; cells lack STAT1; 100 = IL-6 alone, no compound effect; activation (% of control), % at 5.7 µM; 46% of 1,200 active; AID 1316;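 active = activation above the solvent-only control well mean plus 3 SD, set per plate batch, cut at about 110% in these data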;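 note: higher means more STAT3 reporter activation so hits are non-selective activators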
Of the large screens only hits and unclear results are named; the others gave an inactive call (follow-up assays come after a bar, where shown). An excerpt weighted towards active compounds, which were near 3.5% of everything screened.

Nc1cc(=O)[nH]c(SCC(=O)N2N=C(c3ccc4ccccc4c3)CC2c2ccccc2)n1 (configuration not stated)	none (no result: FLuc inh counter, STAT1 act, FLuc act counter, NF-kB expr up, APP 5'UTR act)
CC1CC1c1ccc(/C=C(\C#N)C(=O)Nc2ccccc2Cl)o1 (configuration not stated)	none
CNS(=O)(=O)c1ccc(C(C)(C)C)cc1	none
CCn1c(C)cc(/C=C2/SC(=O)N(C(C)C(=O)OC)C2=O)c1C (configuration not stated)	none (no result: FLuc inh counter, STAT1 act, FLuc act counter, NF-kB expr up, APP 5'UTR act)
Cc1ccccc1NP(=O)(c1ccccc1)c1nc2ccccc2s1 (configuration not stated)	none
COc1ccc2c(c1)CC/C(=C\c1ccc(OC)c(Cn3cccn3)c1)C2=O	none (no result: Pf gametocyte)
CCOC(=O)CC(=O)Nc1nnc(C(C)C)s1	STAT1 act 152 (no result: Pf gametocyte) | STAT1 act conf inactive | NFkB act STAT1ct inactive | STAT3 act 2 inactive
CC(C)OC(=O)CSc1nnc(C2CCCCC2)n1N	none (no result: FLuc inh counter, STAT1 act, FLuc act counter, NF-kB expr up, APP 5'UTR act)
O=C(C[C@@H]1C/C=C\CCC(=O)O[C@H](c2ccccc2)CNC1=O)N[C@H](CO)Cc1ccccc1	none (no result: FLuc inh counter, STAT1 act, FLuc act counter, NF-kB expr up, APP 5'UTR act)
Cc1ccc(-c2cc3nc(C)cc(NCc4ccco4)n3n2)cc1	FLuc inh counter 68, STAT1 act 151, NF-kB expr up 4.1, APP 5'UTR act 137 (no result: Pf gametocyte) | STAT1 act conf 172 | NFkB act STAT1ct inactive | STAT3 act 2 inactive
CCn1c(C)nc2cc(C#N)ccc21	none
CCCOc1ccc(C2=CC(=O)C[C@H](c3ccc(OC)cc3)C2)cc1	none (no result: FLuc inh counter, STAT1 act, FLuc act counter, NF-kB expr up, APP 5'UTR act)
Cn1c(N)c(C(=O)Nc2ccc3ccccc3c2)sc1=S	STAT1 act 172, APP 5'UTR act 143 | STAT1 act conf 204 | NFkB act STAT1ct inactive | STAT3 act 2 inactive
Cn1c(O)c(N=Nc2ccc(F)cc2)c2ccccc21	none
O=C(NNC(=O)c1cccc(-n2cnnn2)c1)c1ccccc1	none (no result: Pf gametocyte)
Cc1ccc(/C=N/NC(=O)c2ccccn2)s1	FLuc inh counter 75, STAT1 act 154 | STAT1 act conf 163 | NFkB act STAT1ct inactive | STAT3 act 2 inactive
Nc1c(C(=O)C2CC2)sc2nc3c(cc12)CCC3	STAT1 act 162.1, NF-kB expr up 5.43 | STAT1 act conf 189.3 | NFkB act STAT1ct 134.9 | STAT3 act 2 inactive
O=C(NC12CC3CC(CC(C3)C1)C2)c1ccc(-c2cccc(Cl)c2)o1	STAT1 act 164, APP 5'UTR act 192 | STAT1 act conf 210 | NFkB act STAT1ct 143 | STAT3 act 2 128
CCOc1ccc(-n2c(C)cc(/C=N/Nc3nc(C)cc(=O)[nH]3)c2C)cc1	none (no result: FLuc inh counter, STAT1 act, FLuc act counter, NF-kB expr up, APP 5'UTR act)
COc1cc(/C=N/NC(=O)CN2CCCCC2)ccc1OCc1ccc(Br)cc1	STAT1 act 176, NF-kB expr up 4.5 (no result: Pf gametocyte) | STAT1 act conf 178 | NFkB act STAT1ct 136 | STAT3 act 2 119
O=C(Nc1cccc(Cl)c1)c1ccc2c(=O)n3c(nc2c1)CCCCC3	STAT1 act 162, APP 5'UTR act 202 | STAT1 act conf 180 | NFkB act STAT1ct inactive | STAT3 act 2 inactive
CCC(=O)Nc1nc2ccc3sc(C)nc3c2s1	STAT1 act 168 | STAT1 act conf 189 | NFkB act STAT1ct inactive | STAT3 act 2 143
Clc1cccc(-c2cc3nc4c(c(NCc5ccco5)n3n2)CCCC4)c1	STAT1 act 154 (no result: Pf gametocyte) | STAT1 act conf 242 | NFkB act STAT1ct 145 | STAT3 act 2 113
Cc1ccc(C(=O)N2CCc3ccccc32)o1	STAT1 act 165, APP 5'UTR act 159 | STAT1 act conf 183 | NFkB act STAT1ct inactive | STAT3 act 2 inactive
COc1ccc2cc3cc(C(=O)NCc4ccco4)oc3nc2c1	none (no result: Pf gametocyte)
O=C(O)c1ccc(NC(=O)c2cc3ccccc3o2)cc1	none (no result: FLuc inh counter, STAT1 act, FLuc act counter, NF-kB expr up, APP 5'UTR act)
